Laboratory results as given in ChEMBL document CHEMBL5252523, “Searching for New Leads for Tuberculosis: Design, Synthesis, and Biological Evaluation of Novel 2-Quinolin-4-yloxyacetamides” (J Med Chem, 2016).
In brackets after ≈: the same amount, converted by molar mass.

Tested on: not listed separately
Test: Microsomal stability in mouse liver microsomes assessed as half life at 0.5 uM preincubated followed by NADPH addition and measured upto 30 mins by LC-MS/MS analysis
Type: ADME, Microsome
Details: not given

`COc1ccc2nc(C)cc(OCCNc3cc(C)cc(C)c3)c2c1` and `COc1ccc2nc(C)cc(OCC(=O)Nc3cc(C)cc(C)c3)c2c1` cannot be ordered by half-life at 0.5 µM: less than 5 min for the first, less than 5 min for the second.

`COc1ccc2nc(C)cc(OC(C)(C)C(=O)Nc3cc(C)cc(C)c3)c2c1` and `Cc1cc(C)cc(NC(=O)COc2cc(C)nc3ccc(C)cc23)c1` cannot be ordered by half-life at 0.5 µM: less than 5 min for the first, less than 5 min for the second.

`COc1ccc2nc(C)cc(OCc3nc4cc(C)ccc4o3)c2c1` and `COc1ccc2nc(C)cc(OCC(=O)Nc3cc(C)c(F)c(C)c3)c2c1` cannot be ordered by half-life at 0.5 µM: less than 5 min for the first, less than 5 min for the second.

Tested on: not listed separately
Test: Kinetic aqueous solubility of compound in phosphate buffer at pH 7.4 incubated for 1 hrs by CLND assay
Type: physicochemical
Details: read-out: Kinetic_solubility

First: COc1ccc2nc(C)cc(OCC(=O)Nc3ccc(Cl)cc3)c2c1
Second: COc1ccc(NC(=O)COc2cc(C)nc3ccc(OC)cc23)cc1
The solubility kinetic at 1 h of the first is 12-fold lower: 9 µM (≈ 3.21 µg/mL) for the first, 108 µM (≈ 38.1 µg/mL) for the second.

First: COc1ccc2nc(C)cc(OCC(=O)Nc3cc(C)ccc3OC)c2c1
Second: COc1ccc2nc(C)cc(OCC(=O)Nc3cc(C)cc(C)c3)c2c1
The solubility kinetic at 1 h of the first is 2.7-fold lower: 9.5 µM (≈ 3.48 µg/mL) for the first, 26 µM (≈ 9.11 µg/mL) for the second.

First: COc1ccc2nc(C)cc(OCCNc3cc(C)cc(C)c3)c2c1
Second: COc1ccc2nc(C)cc(OC(C)(C)C(=O)Nc3cc(C)cc(C)c3)c2c1
The solubility kinetic at 1 h of the first is 1.6-fold higher: 33 µM (≈ 11.1 µg/mL) for the first, 20 µM (≈ 7.57 µg/mL) for the second.

First: COc1ccc2nc(C)cc(OCc3nc4cc(C)ccc4o3)c2c1
Second: COc1ccc2nc(C)cc(OCC(=O)Nc3cc(C)c(F)c(C)c3)c2c1
The solubility kinetic at 1 h of the first is 32-fold lower: 1 µM (≈ 0.334 µg/mL) for the first, 31.5 µM (≈ 11.6 µg/mL) for the second.

`Cc1cc(C)cc(NC(=O)COc2cc(C)nc3ccc(C)cc23)c1` gave a solubility kinetic at 1 h of 83 µM (≈ 27.8 µg/mL).

Tested on: Mycobacterium tuberculosis
Test: Antimycobacterial activity against Mycobacterium tuberculosis H37Rv ATCC 25618 expressing pATB45luc infected in PMA-stimulated human THP-1 cells assessed as inhibition of intracellular bacterial growth incubated for 4 days by BrightGlo luciferase assay
Type: functional, organism-based
Details: H37Rv ATCC 25618, THP-1, 96 h
Outline: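 THP-1 cells grown in RPMI-1640 with 10% FBS, 1 mM pyruvate and 2 mM L-glutamine. Cells were PMA-differentiated (40 ng/ml) while infected with single-cell Mtb H37Rv-pATB45luc at MOI 1:1 for 4 h at 37 °C in a roller bottle, then washed four times. About 10000 cells/well were added onto pre-dispensed compound (max DMSO 0.5%) and incubated 4 days at 37 °C. Luciferase luminescence was read; IC50/IC90 came from nonlinear regression of dose-response curves.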

Compared with `COc1ccc2nc(C)cc(OCC(=O)Nc3ccc(Cl)cc3)c2c1`, `COc1ccc(NC(=O)COc2cc(C)nc3ccc(OC)cc23)cc1` is 5.3-fold lower in IC50: 0.16 µM for the first, 0.03 µM for the second.

First: COc1ccc2nc(C)cc(OCC(=O)Nc3cc(C)ccc3OC)c2c1
Second: COc1ccc2nc(C)cc(OCC(=O)Nc3cc(C)cc(C)c3)c2c1
The IC50 of the first is 3.2-fold higher: 0.16 µM for the first, 0.05 µM for the second. The second is the more potent here.

Molecule `COc1ccc2nc(C)cc(OCC(=O)Nc3cc(C)c(F)c(C)c3)c2c1` has an IC50 of 0.08 µM.

Same assay, conditions: H37Rv ATCC 25618, THP-1, 96 h, time 4 day

Compared with `COc1ccc2nc(C)cc(OCC(=O)Nc3ccc(Cl)cc3)c2c1`, `COc1ccc(NC(=O)COc2cc(C)nc3ccc(OC)cc23)cc1` is 2-fold lower in IC90: 0.5 µM for the first, 0.25 µM for the second.

First: COc1ccc2nc(C)cc(OCC(=O)Nc3cc(C)ccc3OC)c2c1
Second: COc1ccc2nc(C)cc(OCC(=O)Nc3cc(C)cc(C)c3)c2c1
The IC90 of the first is 3.1-fold higher: 0.63 µM for the first, 0.2 µM for the second.

Compared with `COc1ccc2nc(C)cc(OCc3nc4cc(C)ccc4o3)c2c1`, `COc1ccc2nc(C)cc(OCC(=O)Nc3cc(C)c(F)c(C)c3)c2c1` is 20-fold lower in IC90: 5 µM for the first, 0.25 µM for the second.

Tested on: not listed separately
Test: Stability of compound in CD1 mouse blood at 0.5 uM incubated upto 240 mins in presence of NaF pretreatment by LC-MS/MS analysis
Type: ADME, tissue-based
Details: 4 h

In the case of `COc1ccc2nc(C)cc(OCCNc3cc(C)cc(C)c3)c2c1`, the Stability is reported as “Stable”.
In the case of `COc1ccc2nc(C)cc(OC(C)(C)C(=O)Nc3cc(C)cc(C)c3)c2c1`, the Stability is reported as “Stable”.

Tested on: not listed separately
Test: Stability of compound in CD1 mouse blood assessed as half life at 0.5 uM incubated upto 240 mins by LC-MS/MS analysis
Type: ADME, tissue-based
Details: not given
Outline: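 Fresh CD1 mouse whole blood collected in EDTA tubes and spiked with compound. Three 300 μl aliquots were incubated at 37 °C. Supernatants were analysed by LC-MS/MS; analyte/internal standard ratios were normalised to time zero as % remaining, and half-life was taken from ln plots of % remaining.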

First: COc1ccc2nc(C)cc(OCCNc3cc(C)cc(C)c3)c2c1
Second: COc1ccc2nc(C)cc(OCC(=O)Nc3cc(C)cc(C)c3)c2c1
The half-life at 0.5 µM of the first is higher: greater than 120 min for the first, less than 5 min for the second.

Going from `COc1ccc2nc(C)cc(OC(C)(C)C(=O)Nc3cc(C)cc(C)c3)c2c1` to `Cc1cc(C)cc(NC(=O)COc2cc(C)nc3ccc(C)cc23)c1`, the half-life at 0.5 µM falls from 96 min to less than 5 min.

Compared with `COc1ccc2nc(C)cc(OCc3nc4cc(C)ccc4o3)c2c1`, `COc1ccc2nc(C)cc(OCC(=O)Nc3cc(C)c(F)c(C)c3)c2c1` is lower in half-life at 0.5 µM: greater than 240 min for the first, less than 5 min for the second.

Tested on: not listed separately
Test: Microsomal stability in human liver microsomes assessed as half life at 0.5 uM preincubated followed by NADPH addition and measured upto 30 mins by LC-MS/MS analysis
Type: ADME, Microsome
Details: not given

`COc1ccc2nc(C)cc(OCCNc3cc(C)cc(C)c3)c2c1` and `COc1ccc2nc(C)cc(OCC(=O)Nc3cc(C)cc(C)c3)c2c1` cannot be ordered by half-life at 0.5 µM: greater than 30 min for the first, greater than 30 min for the second.

First: COc1ccc2nc(C)cc(OC(C)(C)C(=O)Nc3cc(C)cc(C)c3)c2c1
Second: Cc1cc(C)cc(NC(=O)COc2cc(C)nc3ccc(C)cc23)c1
The half-life at 0.5 µM of the first is lower: 19 min for the first, greater than 30 min for the second.

Going from `COc1ccc2nc(C)cc(OCc3nc4cc(C)ccc4o3)c2c1` to `COc1ccc2nc(C)cc(OCC(=O)Nc3cc(C)c(F)c(C)c3)c2c1`, the half-life at 0.5 µM rises from 15.7 min to greater than 30 min.

Tested on: not listed separately
Test: Cytotoxicity against human HepG2 cells assessed as cell growth inhibition incubated for 48 hrs by CellTiter-Glo reagent based analysis
Type: toxicity
Details: not given
Outline: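 HepG2 cells kept in Eagle's MEM with 10% heat-inactivated FBS, 1% NEAA and penicillin/streptomycin, seeded at ~3000 cells/well onto pre-dispensed compound. Incubation was 48 h at 37 °C, 5% CO2. Plates were equilibrated to room temperature, CellTiter-Glo was added, and ATP luminescence was read after 10 min as the viability read-out.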

`COc1ccc2nc(C)cc(OCC(=O)Nc3ccc(Cl)cc3)c2c1` and `COc1ccc(NC(=O)COc2cc(C)nc3ccc(OC)cc23)cc1` cannot be ordered by IC50 at 48 h: greater than 100 µM for the first, greater than 100 µM for the second.

`COc1ccc2nc(C)cc(OCC(=O)Nc3cc(C)ccc3OC)c2c1` and `COc1ccc2nc(C)cc(OCC(=O)Nc3cc(C)c(F)c(C)c3)c2c1` cannot be ordered by IC50 at 48 h: greater than 100 µM for the first, greater than 100 µM for the second.

First: COc1ccc2nc(C)cc(OCCNc3cc(C)cc(C)c3)c2c1
Second: COc1ccc2nc(C)cc(OC(C)(C)C(=O)Nc3cc(C)cc(C)c3)c2c1
The IC50 at 48 h of the first is lower: 31.6 µM for the first, greater than 100 µM for the second.

First: COc1ccc2nc(C)cc(OCc3nc4cc(C)ccc4o3)c2c1
Second: Cc1cc(C)cc(NC(=O)COc2cc(C)nc3ccc(C)cc23)c1
The IC50 at 48 h of the first is higher: greater than 100 µM for the first, 15.8 µM for the second.

Tested on: not listed separately
Test: Chromatographic hydrophobicity index, log D of the compound in phosphate buffer at pH 7.4 by UV-HPLC analysis
Type: physicochemical
Details: not given

First: COc1ccc2nc(C)cc(OCC(=O)Nc3ccc(Cl)cc3)c2c1
Second: COc1ccc(NC(=O)COc2cc(C)nc3ccc(OC)cc23)cc1
The chromatographic logD of the first is higher: 5.15 for the first, 4.22 for the second.

`COc1ccc2nc(C)cc(OCC(=O)Nc3cc(C)ccc3OC)c2c1` and `COc1ccc2nc(C)cc(OCC(=O)Nc3cc(C)cc(C)c3)c2c1` are within 0.2 log units of each other in chromatographic logD: 5.65 for the first, 5.64 for the second.

Going from `COc1ccc2nc(C)cc(OCCNc3cc(C)cc(C)c3)c2c1` to `COc1ccc2nc(C)cc(OC(C)(C)C(=O)Nc3cc(C)cc(C)c3)c2c1`, the chromatographic logD falls from 6.93 to 6.37.

Compared with `COc1ccc2nc(C)cc(OCc3nc4cc(C)ccc4o3)c2c1`, `COc1ccc2nc(C)cc(OCC(=O)Nc3cc(C)c(F)c(C)c3)c2c1` is lower in chromatographic logD: 6.12 for the first, 5.5 for the second.

Molecule `Cc1cc(C)cc(NC(=O)COc2cc(C)nc3ccc(C)cc23)c1` has a chromatographic logD of 5.95.

Tested on: not listed separately
Test: Artificial membrane permeability of the compound incubated for 3 hrs by HPLC analysis
Type: ADME
Details: PAMPA, read-out: permeability

Compared with `COc1ccc2nc(C)cc(OCCNc3cc(C)cc(C)c3)c2c1`, `COc1ccc2nc(C)cc(OCC(=O)Nc3cc(C)cc(C)c3)c2c1` is lower in Papp at 3 h: 190 nm/s for the first, 180 nm/s for the second.

Going from `COc1ccc2nc(C)cc(OCc3nc4cc(C)ccc4o3)c2c1` to `COc1ccc(NC(=O)COc2cc(C)nc3ccc(OC)cc23)cc1`, the Papp at 3 h rises from 86 nm/s to 420 nm/s.

Compared with `COc1ccc2nc(C)cc(OCC(=O)Nc3cc(C)c(F)c(C)c3)c2c1`, `Cc1cc(C)cc(NC(=O)COc2cc(C)nc3ccc(C)cc23)c1` is higher in Papp at 3 h: 210 nm/s for the first, 520 nm/s for the second.

Tested on: Mycobacterium tuberculosis
Test: Antimycobacterial activity against Mycobacterium tuberculosis H37Rv ATCC 25618 assessed as inhibition of microbial growth incubated for 6 days by resazurin based assay
Type: functional
Details: H37Rv ATCC 25618, 144 h, time 6 day
Outline: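 Ten two-fold dilutions made in neat DMSO, tested in Middlebrook 7H9 with the H37Rv inoculum. Controls: isoniazid from 4 μg/ml as positive control; rifampicin 1 μM as no-growth control. Plates sat sealed at 37 °C without shaking for 6 days.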

Compared with `COc1ccc2nc(C)cc(OCC(=O)Nc3ccc(Cl)cc3)c2c1`, `COc1ccc(NC(=O)COc2cc(C)nc3ccc(OC)cc23)cc1` is 5-fold lower in MIC: 3 µM for the first, 0.6 µM for the second.

`COc1ccc2nc(C)cc(OCC(=O)Nc3cc(C)ccc3OC)c2c1` and `COc1ccc2nc(C)cc(OCC(=O)Nc3cc(C)cc(C)c3)c2c1` are within 1.5-fold of each other in MIC: 2.5 µM for the first, 1.9 µM for the second.

Going from `COc1ccc2nc(C)cc(OCCNc3cc(C)cc(C)c3)c2c1` to `COc1ccc2nc(C)cc(OC(C)(C)C(=O)Nc3cc(C)cc(C)c3)c2c1`, the MIC rises from 32 µM to greater than 250 µM.

First: COc1ccc2nc(C)cc(OCc3nc4cc(C)ccc4o3)c2c1
Second: COc1ccc2nc(C)cc(OCC(=O)Nc3cc(C)c(F)c(C)c3)c2c1
The MIC of the first is 2.8-fold higher: 5.5 µM for the first, 2 µM for the second.

In the case of `Cc1cc(C)cc(NC(=O)COc2cc(C)nc3ccc(C)cc23)c1`, the MIC is reported as 3.9 µM.

Target: Voltage-gated inwardly rectifying potassium channel KCNH2 (Homo sapiens, UniProt Q12809)
Sequence (Q12809 whole entry): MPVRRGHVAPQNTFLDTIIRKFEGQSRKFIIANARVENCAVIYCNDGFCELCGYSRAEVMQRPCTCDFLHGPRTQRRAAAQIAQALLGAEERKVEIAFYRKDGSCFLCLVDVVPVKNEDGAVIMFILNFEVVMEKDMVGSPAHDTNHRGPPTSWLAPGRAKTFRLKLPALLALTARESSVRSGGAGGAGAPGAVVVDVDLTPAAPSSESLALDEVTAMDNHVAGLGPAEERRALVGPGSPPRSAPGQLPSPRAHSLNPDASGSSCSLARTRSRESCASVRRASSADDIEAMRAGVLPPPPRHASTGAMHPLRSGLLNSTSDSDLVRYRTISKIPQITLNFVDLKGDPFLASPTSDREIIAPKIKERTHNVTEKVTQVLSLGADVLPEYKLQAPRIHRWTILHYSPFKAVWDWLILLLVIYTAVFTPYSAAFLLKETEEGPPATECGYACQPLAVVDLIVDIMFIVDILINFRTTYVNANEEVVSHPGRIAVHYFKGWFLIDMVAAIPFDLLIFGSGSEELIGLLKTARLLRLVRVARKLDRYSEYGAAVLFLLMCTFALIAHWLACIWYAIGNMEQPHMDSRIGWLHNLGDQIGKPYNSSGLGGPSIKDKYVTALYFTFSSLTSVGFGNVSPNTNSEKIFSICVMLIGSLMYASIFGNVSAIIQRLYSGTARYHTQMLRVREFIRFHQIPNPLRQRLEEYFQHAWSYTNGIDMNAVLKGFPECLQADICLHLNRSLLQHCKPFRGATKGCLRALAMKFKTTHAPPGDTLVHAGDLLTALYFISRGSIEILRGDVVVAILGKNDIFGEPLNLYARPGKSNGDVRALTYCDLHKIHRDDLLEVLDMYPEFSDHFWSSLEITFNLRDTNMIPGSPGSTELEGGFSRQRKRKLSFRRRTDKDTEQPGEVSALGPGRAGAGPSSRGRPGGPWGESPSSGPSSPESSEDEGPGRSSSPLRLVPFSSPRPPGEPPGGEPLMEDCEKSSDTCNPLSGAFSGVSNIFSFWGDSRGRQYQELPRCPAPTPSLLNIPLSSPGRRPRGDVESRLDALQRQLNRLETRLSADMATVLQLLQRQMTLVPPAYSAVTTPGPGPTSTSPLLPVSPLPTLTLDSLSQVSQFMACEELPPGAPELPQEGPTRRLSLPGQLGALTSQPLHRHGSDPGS
Test: Inhibition of human ERG
Type: toxicity
Details: not given

`COc1ccc2nc(C)cc(OCC(=O)Nc3ccc(Cl)cc3)c2c1` and `COc1ccc(NC(=O)COc2cc(C)nc3ccc(OC)cc23)cc1` are within 1.5-fold of each other in IC50: 5.01 µM for the first, 6.31 µM for the second.

Going from `COc1ccc2nc(C)cc(OCC(=O)Nc3cc(C)ccc3OC)c2c1` to `COc1ccc2nc(C)cc(OCC(=O)Nc3cc(C)cc(C)c3)c2c1`, the IC50 rises from 5.01 µM to greater than 50.1 µM.

`COc1ccc2nc(C)cc(OCc3nc4cc(C)ccc4o3)c2c1` and `COc1ccc2nc(C)cc(OCC(=O)Nc3cc(C)c(F)c(C)c3)c2c1` cannot be ordered by IC50: greater than 50.1 µM for the first, greater than 50.1 µM for the second.
